Assay results from the EternaBench riboswitch data.

System: MS2 coat protein
Assay: apparent Kd, MS2 coat protein; higher = weaker binding; RNA-MaP array; FMN 200 µM where present
Procedure, shortened: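 Green signal was scaled to red-channel RNA signal and control-cluster median Fmax, and the apparent Kd was taken as the median of filtered per-cluster binding-curve fits. The binding series used SNAP-549-labelled MS2 coat protein from 0.7 or 1.5 nM, doubling to 3 µM, on designs transcribed by stalled E. coli RNA polymerase on Illumina sequencing-chip clusters. Each series ran without and then with constant ligand in 100 mM Tris-HCl pH 7.5, 80 mM KCl, 4 mM MgCl2, BSA, DTT, yeast tRNA and Tween-20.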

[1] = designed as: OFF switch for flavin mononucleotide, no ligand
[2] = ligand present: flavin mononucleotide, designed as: OFF switch for flavin mononucleotide
[3] = designed as: ON switch for flavin mononucleotide, no ligand
[4] = ligand present: flavin mononucleotide, designed as: ON switch for flavin mononucleotide

| Sequence | apparent Kd [1] | apparent Kd [2] | apparent Kd [3] | apparent Kd [4] |
| --- | --- | --- | --- | --- |
| ACAUGAUAUGUAGGAUAUCACAUUAAUUGAUUAAUAUUUCUAUAUAGAAUUUGAGAAGGACAUUUACAUGAGGAUCACCCAUGU | 10.3 nM | 10.3 nM | – | – |
| GGUACUCAAAGAGUACCAAUUCGAACAUGAGGAUCACCCAUGUAGGAUAUGCUACUCAAAGAGUAGCAGAAGGACAUGUGCCUA | 15.6 nM | 73.6 nM | – | – |
| ACUUACUGAGGAUAUACAUAGAUUUACAUGAGGAUCACCCAUGUUCCUCUAUGUAUAUAUGUAGAAGGCAGAAGUU | 26.3 nM | 97.8 nM | – | – |
| UUGUCUCAUGAGAAGGACAUGAGGAUCACCCAUGUAGGAUAUCAUGGGUCAGUGGAAUUGAAUCUUCGGAUUCAAUAACUCUAC | – | – | 15 nM | 7 nM |
| GCGUUCUUGUAGAAGGUACUUUCGACAUCUUAUAAACGCUUGACACAUGAGGAUCACCCAUGUUGUAAGGAUAUACAUGAACGC | – | – | 6.61 nM | 6.41 nM |
| AAAUAGCGAGGAUAUACAUGAGGAUCACCCAUGUGGACUGAUGUCGCGUGAUUCAGUGGUAGAAGGUGCUCAAA | 45.4 nM | 76.3 nM | – | – |
| CGUGCUAUGUAGAAGGCAGAUCUGAUUCAGAUCUGAGGAUAUACAUGAGGAUCACCCAUGUUAUGCACCAGCACGAGAGUGCAU | 9.83 nM | 40.2 nM | – | – |
| GUACUACAUGAGGAUCACCCAUGUCAGGAUAUGUGAAUUUCAUCAAAAGAUGAAAUUUGCAGAAGGGACAGUAC | 25.3 nM | 33.9 nM | – | – |
| AGAUAGUGGUGAGGAUAUCAGAAUAGAAAGAAAUGAGAAGGCACACAUGAGGAUCACCCAUGUGAGUUCUUGAGAUUACAUGGU | 18.4 nM | 34.2 nM | – | – |
| ACACAUGAGGAUCACCCAUGUAGCUGGCAUCUGCGCCAGCCACAGGAUAUACGGCAACACAAACCGUAGAAGGGUGAUAAACAC | – | – | 59.5 nM | 35.5 nM |
| CUCUUGUCAGGAUAUUAUGGACGAAGGCAGGGCCGCGUCAGUGAGAAGGGACAUGAGGAUCACCCAUGUAAAAU | 97.8 nM | 74.6 nM | – | – |
| ACAGGCUUCGAGAAGGACAUGAGGAUCACCCAUGUGCGUGUGAAGCAGCCGUGAGGCUGCAUCAUGUAGGAUAUCGGAGUCUGC | 73 nM | 557 nM | – | – |
| AGUGAAUGUACAGGAUAUGCUGGACUUUGUCCAGCAGAAGGGUAUUAACAUGAGGAUCACCCAUGUUCAUUCACCAAAUUUAAU | – | – | 38.8 nM | 8.3 nM |
| CCUACCAUCACAGGAUAUGCUAUCCUUUGGGUAGCAGAAGGGUGAUAACAUGAGGAUCACCCAUGUGGUAGGCCCGGUGACGGG | – | – | 768 nM | 227 nM |
| AUCAUACAUGAGGAUCACCCAUGUUCCGGCAGGUCAGGAUAUAAAUCGAAUGAGUUCUAGUUAGAAGGGACAUCUA | – | – | 49.3 nM | 39.2 nM |
| CUAAAGCAUGUAGGAUAUGCGUGGCGAAGCUAUGCAGAAGGACAUGAGGAUCACCCAUGUCUUUCCGUCUGCGUACAGACGGAA | 19.1 nM | 52.4 nM | – | – |
| CAAGGCUUCACAGGAUAUAUUGAUGACAUGAGGAUCACCCAUGUACCGGCAGUAGAAGGGUGAACGCUCGUGGCCACGUGCGUG | – | – | 130 nM | 35.6 nM |
| AGGGAGUAAGGAUAUCGGAAAGGACACGAAAGUGACAAAGACGAGAAGGUACAUGAGGAUCACCCAUGUAAAAA | 21.3 nM | 20.1 nM | – | – |
| GGUCCAUCUGUUAGGAUAUGCUUUGGGCUUCCGCAGUAGAAGGAACAUGAGGAUCACCCAUGUCCGAUGCCGUC | 25.1 nM | 30.3 nM | – | – |
| CUCAUGUCAGGAUAUCAGUAGUAAAAAAAUAAAAUUACUACUGAGAAGGGACAUGAGGAUCACCCAUGUCCUGG | 95.8 nM | 17.9 nM | – | – |
| UUAUUAUAUGUAGGAUAUGCAUAUUAUUAUUAUGCAGAAGGACAUGAGGAUCACCCAUGUAUAUUAUUAUUGUAUAUUAUAUAU | 28.4 nM | 46.1 nM | – | – |

| Sequence | apparent Kd [1] | apparent Kd [2] | apparent Kd [3] | apparent Kd [4] |
| --- | --- | --- | --- | --- |
| GUCAGCUCGUGAGGAUAUACAACACUGCCUCGGCAGUGUAUUAAGAUCACAUGAGGAUCACCCAUGUAGAAGGCACGAGCUGAU | 13.4 nM | 214 nM | – | – |
| UGGUACUAGGGAGGAUAUGGGAAGAUACAUGAGGAUCACCCAUGUUUAAGAAUGCCGAGAGUCAACUAGAAGGCCCUAGUACCU | – | – | 180 nM | 20.3 nM |
| CAGCACGGAAACAAAGUCUUCGGACAUGAGGAUCACCCAUGUAAGGAUAUGCCUACUAAAAGUAGGCAGAAGGUACGCGUGCUG | 18.9 nM | 50.9 nM | – | – |
| UCCUUGUCCUGAGGAUAUCCGUGGUUCCCGAAAGGAGAAGGCAGGACAUGAGGAUCACCCAUGUACCCAGAUAUCGUACAGAGA | 50.4 nM | 360 nM | – | – |
| AUCAGCUCGUCAGGAUAUACGUCACUGCGUCAGCAGUGUGGUAAGAUCACAUGAGGAUCACCCAUGUAGAAGGGACAAGCUGAU | 13.1 nM | 270 nM | – | – |
| GUCGGAAACGACAAUGAUAGGACUGAGGAUAUACAUAAAUAAAUCCUUACAUGAGGAUCACCCAUGUAGAAGGCAGUCCUAUCU | 47.2 nM | 590 nM | – | – |
| UAAUAAUAGCAAGGAUAUGAUUAUUAUAAUAUAUCAGAAGGUGCACAUGAGGAUCACCCAUGUUUUAUAAUUUGUAAUUUAAAU | 54.4 nM | 37.9 nM | – | – |
| AGCAACAUGAGGAUCACCCAUGUUGGUUCGAAAACGGACUCACAGGAUAUGCAGCGUGAUCGCUCGCAGAAGGGUGCGUCCUCA | – | – | 51.2 nM | 38.7 nM |
| GGUCGUCACAUUAACAUGAGGAUCACCCAUGUAUAAAGACAUGAGGAUAUGCAUCCUAAUUGGAUGCAGAAGGCAUGGACGACC | – | – | 9.7 nM | 6.13 nM |
| CUAUGCGGAAUAGGAUAUUCAUUCAUGAGGAUAGAAGAAGGGUUACAUGAGGAUCACCCAUGUAUACACAUGAGGAUCCCUUAC | 162 nM | 181 nM | – | – |
| UUCAGACAUGAGGAUCACCCAUGUGAGGAUAUGAUGCGAUCGUCGAAAGACGAUAGCAUCAGAAGGCACAAAUG | 103 nM | 156 nM | – | – |
| AUACUCAUGUAAGGAUAUGCAGUCGAAACGGCUGCAGAAGGUACUAUAAUACAUGAGGAUCACCCAUGUCAAAAUAAAAUAGUU | – | – | 30.3 nM | 22.7 nM |
| CAGUACUGAGGAUAUACAUGAGGAUCACCCAUGUGUCCUAGCUAGGAUACUAGCAUUAGUAGAAGGCAGUACUG | 18 nM | 213 nM | – | – |
| UUUGCAACAUGAGGAUCACCCAUGUAGGAUAUCGCUAUUGUAAUCAUGAAACAUGAUUACAAUAGCGAGAAGGACAUAUGCUUU | 20.1 nM | 18.3 nM | – | – |
| UGAGCUGAAGGAUAUGCGUAAUCUCGGUGACGAGUAGAUCUACAUGAGGAUCACCCAUGUAGAAGGUCAGUUCU | 15.5 nM | 17.5 nM | – | – |
| AAUUGACACGUAGGAUAUCGCUCUUAUUUAACACGAGAAGGACGUACAUGAGGAUCACCCAUGUUAAAUGGUGUAGAUUAGUUG | 153 nM | 481 nM | – | – |
| UAUUAGUAAGGAUAUCUCGUCAUGGACGUGAGUCCAUGACGAGAGAAGGUACAUGAGGAUCACCCAUGUCUAUU | 18.1 nM | 19.4 nM | – | – |
| UGCAUACAUGAGGAUCACCCAUGUCAACUUAGUCGAGGAUAUGGGCAGCCCUGAGGCGAACCAGAAGGCGAAUUGU | – | – | 73.5 nM | 26.4 nM |
| GCACUGGAUGUAGGAUAUCAGGACGAUAAGUCCUGAGAAGGACAUGAGGAUCACCCAUGUCUCAAAUACCAGUGCAAUAAUAUA | 12.3 nM | 14.8 nM | – | – |
| UUGAAGAACUAAGGAUAUUGAAUACAUAUGUUUAACAUGAGGAUCACCCAUGUGGGUUGCGGUAUCGAGAAGGUAGAUUACUAG | – | – | 115 nM | 104 nM |
